From ChEMBL document CHEMBL5257157, “Biological evaluation of novel amidino substituted coumarin-benzazole hybrids as promising therapeutic agents” (RSC Med Chem, 2023)

Columns and labels:
Zika virus = test: Antiviral activity against Zika virus Mr776 infected in human Huh-7 cells assessed as inhibition of virus-induced cytopathogenic effect incubated for 3 to 7 days by MTS assay; assay type: functional, organism-based; conditions: Mr776, Huh-7
Influenza A virus [1] = test: Antiviral activity against influenza virus H1N1 infected in dog MDCK cells assessed as inhibition of virus-induced cytopathogenic effect incubated for 3 to 7 days by MTS assay; assay type: functional, organism-based
[2] = tested on: Respiratory syncytial virus; test: Antiviral activity against RSV infected in human HEL 299 cells assessed as inhibition of virus-induced cytopathogenic effect incubated for 3 to 7 days by MTS assay; assay type: functional, organism-based
Huh-7 = test: Cytotoxicity against human Huh-7 cells assessed as inhibition of cell growth incubated for 72 hrs by CellTiter96 Aqueous One Solution cell proliferation assay; assay type: functional
[3] = Antiviral activity against HCoV-NL63 infected in human Huh-7 cells assessed as inhibition of virus-induced cytopathogenic effect incubated for 3 to 7 days by MTS assay; assay type: functional, cell-based; conditions: Human coronavirus NL63, Huh-7
Yellow fever virus = test: Antiviral activity against Yellow fever virus 17D infected in human Huh-7 cells assessed as inhibition of virus-induced cytopathogenic effect incubated for 3 to 7 days by MTS assay; assay type: functional, organism-based
[4] = Cytotoxicity against human HEL 299 cells assessed as inhibition of cell growth incubated for 72 hrs by CellTiter96 Aqueous One Solution cell proliferation assay; assay type: toxicity, cell-based
Human coronavirus 229E = test: Antiviral activity against HCoV-229E infected in human HEL 299 cells assessed as inhibition of virus-induced cytopathogenic effect incubated for 3 to 7 days by MTS assay; assay type: functional, organism-based
Influenza B virus = test: Antiviral activity against influenza B virus infected in dog MDCK cells assessed as inhibition of virus-induced cytopathogenic effect incubated for 3 to 7 days by MTS assay; assay type: functional, organism-based
[5] = Cytotoxicity against dog MDCK cells assessed as inhibition of cell growth incubated for 72 hrs by CellTiter96 Aqueous One Solution cell proliferation assay; assay type: toxicity, cell-based, Canis lupus familiaris
Influenza A virus [6] = test: Antiviral activity against influenza virus H3N2 infected in dog MDCK cells assessed as inhibition of virus-induced cytopathogenic effect incubated for 3 to 7 days by MTS assay; assay type: functional, organism-based
[7] = Antioxidant activity assessed as DPPH radical scavenging activity incubated for 5 mins by absorbance based microplate reader analysis; assay type: functional
How it was run: (§1)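 Pure compounds tested in three colorimetric antioxidant assays, each run alongside the reference BHT. […] ABTS: direct reaction with ABTS•+ radical cation, reported as IC50. DPPH: scavenging of the stable DPPH radical by proton or electron donation, reported as IC50. FRAP: reducing power, expressed as mmolFe2+/mmolC.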

[8] = Antioxidant activity assessed as ABTS radical scavenging activity incubated for 5 mins by absorbance based microplate reader analysis; assay type: functional; how it was run: as §1
CAPAN-1 = test: Antiproliferative activity against human CAPAN-1 cells assessed as inhibition of cell growth incubated for 72 hrs by CellTiter96 Aqueous One Solution cell proliferation assay; assay type: functional, cell-based; conditions: CAPAN-1, 72 h
[9] = Antioxidant activity assessed as reduction of Fe3+ complex to Fe2+ analogue by measuring mmolFe2+/mmolc by FRAP assay; assay type: functional; how it was run: as §1
HL-60 = test: Antiproliferative activity against human HL-60 cells assessed as inhibition of cell growth incubated for 72 hrs by CellTiter96 Aqueous One Solution cell proliferation assay; assay type: functional, cell-based; conditions: HL-60, 72 h
Z-138 = test: Antiproliferative activity against human Z138 cells assessed as inhibition of cell growth incubated for 72 hrs by CellTiter96 Aqueous One Solution cell proliferation assay; assay type: functional, cell-based; conditions: Z-138, 72 h
LN-229 = test: Antiproliferative activity against human LN-229 cells assessed as inhibition of cell growth incubated for 72 hrs by CellTiter96 Aqueous One Solution cell proliferation assay; assay type: functional, cell-based; conditions: LN-229, 72 h
Human alphaherpesvirus 1 = test: Antiviral activity against HSV-1 KOS infected in human HEL 299 cells assessed as inhibition of virus-induced cytopathogenic effect incubated for 3 to 7 days by MTS assay; assay type: functional, organism-based; conditions: Human alphaherpesvirus 1, KOS
[10] = Antiproliferative activity against human DND41 cells assessed as inhibition of cell growth incubated for 72 hrs by CellTiter96 Aqueous One Solution cell proliferation assay; assay type: functional, cell-based; conditions: DND41, 72 h
K562 = test: Antiproliferative activity against human K562 cells assessed as inhibition of cell growth incubated for 72 hrs by CellTiter96 Aqueous One Solution cell proliferation assay; assay type: functional, cell-based; conditions: K562, 72 h
NCI-H460 = test: Antiproliferative activity against human NCI-H460 cells assessed as inhibition of cell growth incubated for 72 hrs by CellTiter96 Aqueous One Solution cell proliferation assay; assay type: functional, cell-based; conditions: NCI-H460, 72 h
Sindbis virus = test: Antiviral activity against Sindbis virus infected in human Huh-7 cells assessed as inhibition of virus-induced cytopathogenic effect incubated for 3 to 7 days by MTS assay; assay type: functional, organism-based
Human coronavirus OC43 = test: Antiviral activity against HCoV-OC43 infected in human HEL 299 cells assessed as inhibition of virus-induced cytopathogenic effect incubated for 3 to 7 days by MTS assay; assay type: functional, organism-based; conditions: Betacoronavirus 1, HEL 299
CCRF-CEM = test: Antiproliferative activity against human CEM cells assessed as inhibition of cell growth; assay type: functional, cell-based

| SMILES | EC50 (Zika virus) [µM] | EC50 (Influenza A virus [1]) [µM] | EC50 [2] [µM] | CC50 (Huh-7) [µM] | EC50 [3] [µM] | EC50 (Yellow fever virus) [µM] | CC50 at 72 h [4] [µM] | EC50 (Human coronavirus 229E) [µM] | EC50 (Influenza B virus) [µM] | CC50 at 72 h [5] [µM] | EC50 (Influenza A virus [6]) [µM] | IC50 [7] [µM] | IC50 [8] [µM] | IC50 (CAPAN-1) [µM] | IC50 (HL-60) [µM] | IC50 (Z-138) [µM] | IC50 (LN-229) [µM] | EC50 (Human alphaherpesvirus 1) [µM] | IC50 [10] [µM] | IC50 (K562) [µM] | other results |
| --- | --- | --- | --- | --- | --- | --- | --- | --- | --- | --- | --- | --- | --- | --- | --- | --- | --- | --- | --- | --- | --- |
| NC(=O)c1ncn([C@@H]2O[C@H](CO)[C@@H](O)[C@H]2O)n1 [RIBAVIRIN] | > 250 | 10.5 | 10.8 | 8.9 | > 250 | > 250 | > 250 | 82.6 | 2.8 | 67 | 4 | – | – | – | – | – | – | – | – | – | – |
| Cc1cc(C(C)(C)C)c(O)c(C(C)(C)C)c1 [BUTYLATED HYDROXYTOLUENE] | – | – | – | – | – | – | – | – | – | – | – | 25 | 180 | – | – | – | – | – | – | – | – |
| O=c1oc2ccc(Br)cc2c(Cl)c1-c1nc2cc(C3=NCCN3)ccc2[nH]1 | > 100 | 16.2 | > 100 | 2.3 | > 100 | > 100 | 51.6 | > 100 | > 100 | 59 | > 100 | 130 | 260 | 29.9 | 49.6 | 6.4 | 40.9 | > 100 | 6.2 | 9.7 | Activity [9]: 130 mmol/mmol; IC50 (NCI-H460): > 100 µM; EC50 (Sindbis virus): > 100 µM; EC50 (Human coronavirus OC43): > 100 µM |
| CCN(CC)c1ccc2cc(-c3nc4cccnc4s3)c(=N)oc2c1 | – | – | – | – | – | – | – | – | – | – | – | – | – | – | – | – | – | – | – | – | IC50 (CCRF-CEM): 0.17 µM |
| CCC(CC)COC(=O)[C@H](C)N[P@](=O)(OC[C@H]1O[C@@](C#N)(c2ccc3c(N)ncnn23)[C@H](O)[C@@H]1O)Oc1ccccc1 [REMDESIVIR] | 0.7 | – | 0.03 | > 10 | 0.03 | 6.2 | > 10 | 0.06 | – | – | – | – | – | – | – | – | – | – | – | – | EC50 (Sindbis virus): > 10 µM; EC50 (Human coronavirus OC43): 0.06 µM |
| COc1cc([C@@H]2c3cc4c(cc3[C@@H](O[C@@H]3O[C@@H]5CO[C@@H](C)O[C@H]5[C@H](O)[C@H]3O)[C@H]3COC(=O)[C@H]23)OCO4)cc(OC)c1O [ETOPOSIDE] | – | – | – | – | – | – | – | – | – | – | – | – | – | 1.45 | 0.42 | 0.85 | 0.43 | – | 2.8 | 1.77 | IC50 (NCI-H460): 3.65 µM |
| O=c1[nH]c(=O)n([C@H]2C[C@H](O)[C@@H](CO)O2)cc1/C=C/Br [BRIVUDINE] | – | – | – | – | – | – | > 100 | – | – | – | – | – | – | – | – | – | – | 0.05 | – | – | – |
| Cc1ccc2oc(=O)c(-c3nc4cc(C5=NCCCN5)ccc4[nH]3)c(Cl)c2c1 | > 100 | > 100 | 64.1 | 78.7 | > 100 | > 100 | > 100 | > 100 | > 100 | 77.1 | > 100 | 520 | 460 | 71.9 | 64.2 | 48.1 | > 100 | > 100 | 16.9 | > 100 | Activity [9]: 47.8 mmol/mmol; IC50 (NCI-H460): > 100 µM; EC50 (Sindbis virus): > 100 µM; EC50 (Human coronavirus OC43): 74.2 µM |
